Calls of active or inactive are those of the source. The calls are words filed in the database; no cut-off is given here.
Key:
[1] = Cytotoxicity against human CRL8799 cells assessed as cell survival at 20 to 100 uM after 72 hrs by neutral red dye assay; format: cell-based; conditions: read-out: Survival
Method in brief: (§1)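 The non-tumoral lines were grown with 10% FBS plus penicillin/streptomycin, as monolayers at 37 °C in 5% CO2: CRL-8799 in MEG medium and CRL-11233 in BEGM. Compounds in DMSO (≤0.5% v/v final) were applied for 72 h. Survival was read by neutral red uptake against 0.5% DMSO solvent-treated controls, as the mean of triplicates.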

HT-29 [2] = test: Induction of apoptosis in human HT-29 cells assessed as DNA fragmentation after 48 hrs by ELISA relative to control; format: functional
Method in brief: (§2)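 DNA fragmentation was measured with the Cell Death Detection ELISA Plus kit after treatment of cultured tumour cells. The signal is expressed relative to untreated control cultures, which are set to 1.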

MDA-MB-231 [3] = test: Induction of apoptosis in human MDA-MB-231 cells assessed as DNA fragmentation after 24 hrs by ELISA relative to control; format: functional; method in brief: as §2
[4] = Cytotoxicity against human CRL11233 cells assessed as cell survival at 20 to 100 uM after 72 hrs by neutral red dye assay; format: cell-based; conditions: read-out: Survival; method in brief: as §1
T-24 [5] = test: Cytotoxicity against human T24 cells after 72 hrs by neutral red dye assay; format: functional, cell-based; conditions: T-24, 72 h
Method in brief: (§3)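 Human tumour cells were grown as monolayers with 10% FBS and penicillin/streptomycin at 37 °C in 5% CO2 (HT-29 and T-24 in McCoy's, MDA-MB-231 in Leibovitz). They were exposed to compound in DMSO (≤0.5% v/v final) at screening concentrations of 20 and 100 μM for 72 h and read by neutral red uptake. Survival is relative to cells given DMSO only, in triplicate.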

MDA-MB-231 [6] = test: Cytotoxicity against human MDA-MB-231 cells after 72 hrs by neutral red dye assay; format: functional, cell-based; conditions: MDA-MB-231, 72 h; method in brief: as §3
HT-29 [7] = test: Cytotoxicity against human HT-29 cells after 72 hrs by neutral red dye assay; format: functional, cell-based; conditions: HT-29, 72 h; method in brief: as §3
MDA-MB-231 [8] = test: Cytotoxicity against human MDA-MB-231 cells assessed as cell survival at 100 uM after 72 hrs by neutral red dye assay; format: functional; conditions: MDA-MB-231, 72 h, read-out: Survival
Method in brief: (§4)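 HT-29 and T-24 cells were grown in McCoy's medium and MDA-MB-231 in Leibovitz, each with 10% FBS plus penicillin/streptomycin, as monolayers at 37 °C in 5% CO2. Compounds in DMSO (≤0.5% v/v final) were applied for 72 h. Survival was read by neutral red uptake against 0.5% DMSO-treated cells, as the mean of triplicates.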

T-24 [9] = test: Induction of apoptosis in human T24 cells assessed as caspase3 activation at IC50 after 48 hrs by FACS analysis relative to control; format: functional
Method in brief: (§5)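 Active caspase-3 was detected by flow cytometry with a FITC anti-active-caspase-3 antibody kit, with readings at 14, 24 and 48 h. Treated cells were compared with untreated control cells. Results are scored as (+) for an increase of about 50% and (++) for a larger rise.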

T-24 [10] = test: Induction of apoptosis in human T24 cells assessed as DNA fragmentation after 48 hrs by ELISA relative to control; format: functional; method in brief: as §2
T-24 [11] = test: Cytotoxicity against human T24 cells assessed as cell survival at 100 uM after 72 hrs by neutral red dye assay; format: functional; conditions: T-24, 72 h, read-out: Survival; method in brief: as §4
HT-29 [12] = test: Cytotoxicity against human HT-29 cells assessed as cell survival at 100 uM after 72 hrs by neutral red dye assay; format: functional; conditions: HT-29, 72 h, read-out: Survival; method in brief: as §4
HT-29 [13] = test: Induction of apoptosis in human HT-29 cells assessed as caspase3 activation at IC50 after 48 hrs by FACS analysis relative to control; format: functional; method in brief: as §5

Row | Structure (SMILES) | viability at 72 h, up to 100 µM [1] | fold change (FC) (HT-29 [2]) | fold change (FC) (MDA-MB-231 [3]) | viability at 72 h, up to 100 µM [4] | IC50 (T-24 [5]) | IC50 (MDA-MB-231 [6]) | IC50 (HT-29 [7]) | viability at 100 µM (MDA-MB-231 [8]) | Activity (T-24 [9]) | Activity (T-24 [10]) | viability at 100 µM (T-24 [11]) | viability at 100 µM (HT-29 [12]) | Activity (MDA-MB-231 [3]) | fold change (FC) (T-24 [10]) | Activity (HT-29 [2]) | Activity (HT-29 [13])
1 | CCCCCCCNc1nc(SCC)nc2ncccc12 | 93% | 2.4 | 2.7 | 100% | 5.3 µM | 2.6 µM | 19.9 µM | < 45% | 75% | inactive | < 45% | < 45% |  |  |  | 
2 | CCCCCNc1nc(SCCCC)nc2ncccc12 | 84% | 1.9 | 1.7 | 76% | 8.9 µM | 6.3 µM | 12.6 µM | < 45% | 50% | inactive | < 45% | < 45% |  |  |  | 
3 | c1ccc(CNc2nc(NCc3ccccc3)c3cccnc3n2)cc1 | 85% | 2.5 |  | 90% | 13.4 µM | 10.3 µM | 11 µM | < 45% | 50% |  | < 45% | < 45% | inactive | 4.6 |  | 
4 | c1ccc(CCCNc2nc(NCCCc3ccccc3)c3ccccc3n2)cc1 | 87% |  |  | 2% | 3.45 µM | 4.18 µM | 2.2 µM | < 45% | 75% | inactive | < 45% | < 45% | inactive |  | inactive | 75%
5 | CCCCCNc1nc(SCC)nc2ncccc12 | 88% | 5 | 6.6 | 100% | 4.3 µM | 1.3 µM | 5.1 µM | < 45% | 75% |  | < 45% | < 45% |  | 3.6 |  | 50%
6 | c1ccc(CCCCNc2nc(NCCCCc3ccccc3)c3ccccc3n2)cc1 | 6% | 2 |  | 11% | 11.9 µM | 1.22 µM | 3.78 µM | < 45% | 75% | inactive | < 45% | < 45% | inactive |  |  | 
7 | c1ccc(CCCNc2ccnc(NCCCc3ccccc3)n2)cc1 | 10% |  | 3.2 | 1% | 8.67 µM | 0.36 µM | 12.4 µM | < 45% |  |  | < 45% | < 45% |  | 1.7 | inactive | 50%
8 | c1ccc(CCCCNc2nc(NCCCCc3ccccc3)c3cccnc3n2)cc1 | 86% | 1.4 |  | 82% | 1.4 µM | 1.1 µM | 5 µM | < 45% |  |  | < 45% | < 45% | inactive | 4.6 |  | 50%
9 | CCCCCCNc1nc(SCCCC)nc2ncccc12 | 95% | 6.4 | 9.3 | 99% | 4.5 µM | 1.2 µM | 2.8 µM | < 45% | 75% |  | < 45% | < 45% |  | 4.3 |  | 75%
10 | Cc1ccc(CCNc2nc(NCCc3ccc(C)cc3)c3ccccc3n2)cc1 | 0% |  | 2.4 | 0% | 2.17 µM | 4.65 µM | 1.64 µM | < 45% |  | inactive | < 45% | < 45% |  |  | inactive | 50%
11 | CCCCCNc1nc(SC(C)C)nc2ncccc12 | 100% | 4.2 | 2.2 | 66% | 7.9 µM | 5.6 µM | 25.2 µM | < 45% | 50% |  | < 45% | < 45% |  | 1.7 |  | 75%
12 | c1ccc(CCNc2nc(NCCc3ccccc3)c3ccccc3n2)cc1 | 92% |  |  | 100% | 2.86 µM | 2.18 µM | 2.3 µM | < 45% | 50% | inactive | < 45% | < 45% | inactive |  | inactive | 
13 | c1ccc(CCCNc2nc(NCCCc3ccccc3)c3cccnc3n2)cc1 | 0% | 6 | 1.6 | 0% | 13.2 µM | 5.8 µM | 1.7 µM | < 45% |  |  | < 45% | < 45% |  | 3.1 |  | 50%
14 | c1ccc(CCNc2nc(NCCc3ccccc3)c3cccnc3n2)cc1 | 0% | 9.2 |  | 0% | 8.1 µM | 1.2 µM | 2.5 µM | < 45% | 75% |  | < 45% | < 45% | inactive | 1.2 |  | 50%
15 | COc1ccc(CNc2nc(NCc3ccc(OC)cc3)c3cccnc3n2)cc1 | 85% | 2.7 | 1.5 | 100% |  | 2.9 µM |  | < 45% |  |  | < 45% | < 45% |  | 2.3 |  | 50%
16 | COc1ccc(CNc2nc(NCc3ccc(OC)cc3)c3ccccc3n2)cc1 | 0% | 8.5 |  | 100% | 3.87 µM | 3.87 µM | 2.88 µM | < 45% |  |  | < 45% | < 45% | inactive | 5 |  | 50%
17 | Brc1ccc(CCNc2nc(NCCc3ccc(Br)cc3)c3ccccc3n2)cc1 | 11% |  |  | 1% | 3.32 µM | 10.4 µM | 3.47 µM | < 45% | 50% | inactive | < 45% | < 45% | inactive |  | inactive | 50%
18 | c1ccc(CNc2nc(NCc3ccccc3)c3ccccc3n2)cc1 | 89% | 3.6 |  | 100% | 5.96 µM | 1.79 µM | 4.72 µM | < 45% | 75% | inactive | < 45% | < 45% | inactive |  |  | 
19 | CCCCCNc1nc(NCCCCC)c2ccccc2n1 | 4% | 1.7 | 2.5 | 5% | 5.25 µM | 3.13 µM | 3.57 µM | < 45% | 50% |  | < 45% | < 45% |  | 1.8 |  | 
